Drawing on ChEMBL document CHEMBL1132699, “Synthesis and biological evaluation of 2',3'-didehydro-2',3'- dideoxy-5-fluorocytidine (D4FC) analogues: discovery of carbocyclic nucleoside triphosphates with potent inhibitory activity against HIV-1 reverse transcriptase” (J Med Chem, 1999), this text covers IC50, EC90 and EC50 for six compounds.

For the first assay, the system named is MCF7. In words: Tested in vitro for anticancer activity against MCF-7 cells. To be noted: Homo sapiens. Type of assay: functional, cell-based.
Usually IC50 stands for the point on the concentration scale where inhibition reaches its midpoint. A low value points to greater potency. Consider `CCCC(=O)OC[C@@H]1C=C[C@H](n2cc(F)c(N)nc2=O)O1`, for which the IC50 was > 100 µM.

Regarding `CCCNc1nc(=O)n([C@H]2C=C[C@@H](CO)O2)cc1F`, the IC50 is > 100 µM.

As to `Nc1nc(=O)n([C@H]2C=C[C@@H](CO)O2)cc1F` [DEXELVUCITABINE], the IC50 was > 100 µM.

With `Nc1nc(=O)n([C@@H]2C=C[C@@H](CO)O2)cc1F`, the concentration for half-maximal inhibition (IC50) is > 100 µM.

Compound `O=c1[nH]cc(F)c(=O)[nH]1` [FLUOROURACIL] registered an IC50 of 41 µM.

Take `O=c1[nH]c(=O)n([C@@H]2C=C[C@H](CO)O2)cc1F`: half-maximal inhibition (IC50) was put at 15.8 µM.

Another assay has as its system Vero. Nature of the assay: Tested in vitro for cytotoxicity against Vero cells. Type of assay: functional, cell-based. To be noted: Chlorocebus sabaeus.
As to `CCCC(=O)OC[C@@H]1C=C[C@H](n2cc(F)c(N)nc2=O)O1`, the IC50 was > 100 µM.

With `CCCNc1nc(=O)n([C@H]2C=C[C@@H](CO)O2)cc1F`, the IC50 was > 100 µM.

Take `Nc1nc(=O)n([C@H]2C=C[C@@H](CO)O2)cc1F` [DEXELVUCITABINE]: the half-inhibitory concentration (IC50) is > 100 µM.

`Nc1nc(=O)n([C@@H]2C=C[C@@H](CO)O2)cc1F`: the IC50 is > 100 µM.

`O=c1[nH]cc(F)c(=O)[nH]1` [FLUOROURACIL] had an IC50 of 6.81 µM.

Take `O=c1[nH]c(=O)n([C@@H]2C=C[C@H](CO)O2)cc1F`: the IC50 amounted to 32 µM.

The next assay has as its system HepG2. Nature of the assay: Tested in vitro for anticancer activity against HepG2 cells. Type of assay: functional, cell-based. To be noted: Homo sapiens.
As for `CCCC(=O)OC[C@@H]1C=C[C@H](n2cc(F)c(N)nc2=O)O1`, the IC50 was > 100 µM.

`CCCNc1nc(=O)n([C@H]2C=C[C@@H](CO)O2)cc1F`: the IC50 is > 100 µM.

As for `Nc1nc(=O)n([C@H]2C=C[C@@H](CO)O2)cc1F` [DEXELVUCITABINE], the half-maximal inhibitory concentration (IC50) was > 100 µM.

Take `Nc1nc(=O)n([C@@H]2C=C[C@@H](CO)O2)cc1F`: the IC50 is > 100 µM.

`O=c1[nH]cc(F)c(=O)[nH]1` [FLUOROURACIL]: half-maximal inhibition (IC50) required 37.9 µM.

`O=c1[nH]c(=O)n([C@@H]2C=C[C@H](CO)O2)cc1F` displayed an IC50 of 35.4 µM.

Another assay deals with SK-MES-1. In words: Tested in vitro for anticancer activity against SK-MES-1 cells. In kind it is functional, cell-based. To be noted: Homo sapiens.
`CCCC(=O)OC[C@@H]1C=C[C@H](n2cc(F)c(N)nc2=O)O1`: the IC50 was > 100 µM.

As to `CCCNc1nc(=O)n([C@H]2C=C[C@@H](CO)O2)cc1F`, the half-inhibitory concentration (IC50) is > 100 µM.

On to `Nc1nc(=O)n([C@H]2C=C[C@@H](CO)O2)cc1F` [DEXELVUCITABINE], for which the IC50 was > 100 µM.

Turning to `Nc1nc(=O)n([C@@H]2C=C[C@@H](CO)O2)cc1F`, the IC50 was > 100 µM.

Compound `O=c1[nH]cc(F)c(=O)[nH]1` [FLUOROURACIL] displayed an IC50 of 13.1 µM.

Consider `O=c1[nH]c(=O)n([C@@H]2C=C[C@H](CO)O2)cc1F`, for which the 50% inhibitory concentration (IC50) came out at 4.6 µM.

Another assay has as its system SK-MEL-28. Nature of the assay: Tested in vitro for anticancer activity against SK-MEL-28 cells. Type of assay: functional, cell-based. As to conditions: Homo sapiens.
`CCCC(=O)OC[C@@H]1C=C[C@H](n2cc(F)c(N)nc2=O)O1`: the half-inhibitory concentration (IC50) is > 100 µM.

`CCCNc1nc(=O)n([C@H]2C=C[C@@H](CO)O2)cc1F`: the 50% inhibitory concentration (IC50) was > 100 µM.

On to `Nc1nc(=O)n([C@H]2C=C[C@@H](CO)O2)cc1F` [DEXELVUCITABINE], for which the IC50 is > 100 µM.

Take `Nc1nc(=O)n([C@@H]2C=C[C@@H](CO)O2)cc1F`: the IC50 was > 100 µM.

Take `O=c1[nH]cc(F)c(=O)[nH]1` [FLUOROURACIL]: it took 4.5 µM to reach half-maximal inhibition (IC50).

`O=c1[nH]c(=O)n([C@@H]2C=C[C@H](CO)O2)cc1F` came in with an IC50 of 7.45 µM.

The next assay deals with LNCaP. Nature of the assay: Tested in vitro for anticancer activity against LNCaP cells. In kind it is functional, cell-based. To be noted: Homo sapiens.
As to `CCCC(=O)OC[C@@H]1C=C[C@H](n2cc(F)c(N)nc2=O)O1`, the IC50 is > 100 µM.

As for `CCCNc1nc(=O)n([C@H]2C=C[C@@H](CO)O2)cc1F`, the IC50 is > 100 µM.

As to `Nc1nc(=O)n([C@H]2C=C[C@@H](CO)O2)cc1F` [DEXELVUCITABINE], the IC50 was > 100 µM.

For the compound `Nc1nc(=O)n([C@@H]2C=C[C@@H](CO)O2)cc1F`, the 50% inhibitory concentration (IC50) was > 100 µM.

In the case of `O=c1[nH]cc(F)c(=O)[nH]1` [FLUOROURACIL], the half-inhibitory concentration (IC50) was > 100 µM.

Regarding `O=c1[nH]c(=O)n([C@@H]2C=C[C@H](CO)O2)cc1F`, it took 57.2 µM to reach half-maximal inhibition (IC50).

Another assay has as its system 9L. Nature of the assay: Tested in vitro for anticancer activity against 9L cells. In kind it is functional, cell-based. As to conditions: Rattus norvegicus. The method in brief:
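Growth inhibition in human or rat tumour cell lines. Cells cultured with drug in 96-well plates for 5 days (LNCaP, SK-MES-1), 4 days (CEM, MCF-7, SK-MEL-28, HepG2, 9L) or 3 days (PC-3). Solvent-exposed untreated cells served as negative control. Viable, actively metabolizing cells were read by MTT assay. DMSO stocks (40 mM) were diluted in growth medium. IC50 in μM.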
As to `CCCC(=O)OC[C@@H]1C=C[C@H](n2cc(F)c(N)nc2=O)O1`, the half-inhibitory concentration (IC50) was > 100 µM.

As for `Nc1nc(=O)n([C@@H]2C=C[C@@H](CO)O2)cc1F`, the IC50 is > 100 µM.

Turning to `O=c1[nH]cc(F)c(=O)[nH]1` [FLUOROURACIL], the 50% inhibitory concentration (IC50) came out at 1 µM.

`O=c1[nH]c(=O)n([C@@H]2C=C[C@H](CO)O2)cc1F`: 1.9 µM corresponded to half-maximal inhibition (IC50).

A further assay has as its system CCRF-CEM. In words: Tested in vitro for anticancer activity against CEM cells. In kind it is functional, cell-based. As to conditions: Homo sapiens.
Turning to `CCCC(=O)OC[C@@H]1C=C[C@H](n2cc(F)c(N)nc2=O)O1`, the IC50 was > 100 µM.

Take `CCCNc1nc(=O)n([C@H]2C=C[C@@H](CO)O2)cc1F`: the IC50 was > 100 µM.

With `Nc1nc(=O)n([C@H]2C=C[C@@H](CO)O2)cc1F` [DEXELVUCITABINE], the concentration for half-maximal inhibition (IC50) is > 100 µM.

As to `Nc1nc(=O)n([C@@H]2C=C[C@@H](CO)O2)cc1F`, the half-maximal inhibitory concentration (IC50) is > 100 µM.

Turning to `O=c1[nH]cc(F)c(=O)[nH]1` [FLUOROURACIL], 90.5 µM corresponded to half-maximal inhibition (IC50).

Regarding `O=c1[nH]c(=O)n([C@@H]2C=C[C@H](CO)O2)cc1F`, the concentration for half-maximal inhibition (IC50) was 12.9 µM.

A further assay concerns PC-3. Nature of the assay: Tested in vitro for anticancer activity against PC-3 cells. Type of assay: functional, cell-based. To be noted: Homo sapiens.
`CCCC(=O)OC[C@@H]1C=C[C@H](n2cc(F)c(N)nc2=O)O1`: the IC50 was > 100 µM.

Take `CCCNc1nc(=O)n([C@H]2C=C[C@@H](CO)O2)cc1F`: the concentration for half-maximal inhibition (IC50) is > 100 µM.

Regarding `Nc1nc(=O)n([C@H]2C=C[C@@H](CO)O2)cc1F` [DEXELVUCITABINE], the half-inhibitory concentration (IC50) was > 10 µM.

For `Nc1nc(=O)n([C@@H]2C=C[C@@H](CO)O2)cc1F`, the IC50 is > 100 µM.

For the compound `O=c1[nH]cc(F)c(=O)[nH]1` [FLUOROURACIL], the IC50 is > 100 µM.

Take `O=c1[nH]c(=O)n([C@@H]2C=C[C@H](CO)O2)cc1F`: the IC50 was determined as 83.4 µM.

The test system of the next assay is Human immunodeficiency virus 1. Nature of the assay: (§1) Tested in vitro for anti HIV-1 activity against PBM cells. In kind it is functional. As to conditions: Human immunodeficiency virus 1, PBMC.
The EC90 is the concentration at which the effect reaches the 90% level. Read a low EC90 as an effect from little substance. In turn, `CCCC(=O)OC[C@@H]1C=C[C@H](n2cc(F)c(N)nc2=O)O1` registered a concentration for an effect of 90% (EC90) of 0.61 µM.

Take `CCCNc1nc(=O)n([C@H]2C=C[C@@H](CO)O2)cc1F`: the EC90 was > 100 µM.

The compound `Nc1nc(=O)n([C@H]2C=C[C@@H](CO)O2)cc1F` [DEXELVUCITABINE] registered an EC90 of 0.77 µM.

`Nc1nc(=O)n([C@@H]2C=C[C@@H](CO)O2)cc1F` returned an EC90 of 70 µM.

Compound `O=c1[nH]c(=O)n([C@@H]2C=C[C@H](CO)O2)cc1F` returned an EC90 of 3 µM.

Tested on in a further assay: not listed separately
Nature of the assay: Tested in vitro for cytotoxicity against PBM cells. To be noted: Homo sapiens, PBMC. Type of assay: functional, cell-based.
With `CCCC(=O)OC[C@@H]1C=C[C@H](n2cc(F)c(N)nc2=O)O1`, the IC50 is > 100 µM.

The compound `CCCNc1nc(=O)n([C@H]2C=C[C@@H](CO)O2)cc1F` registered an IC50 of 34.7 µM.

Turning to `Nc1nc(=O)n([C@H]2C=C[C@@H](CO)O2)cc1F` [DEXELVUCITABINE], the IC50 was > 100 µM.

As to `Nc1nc(=O)n([C@@H]2C=C[C@@H](CO)O2)cc1F`, the IC50 was > 100 µM.

Turning to `O=c1[nH]cc(F)c(=O)[nH]1` [FLUOROURACIL], the midpoint of inhibition, the IC50, lay at 5 µM.

As for `O=c1[nH]c(=O)n([C@@H]2C=C[C@H](CO)O2)cc1F`, the half-maximal inhibitory concentration (IC50) was 2.3 µM.

A further assay relates to Human immunodeficiency virus 1. The description is as §1. In kind it is functional, organism-based. To be noted: Human immunodeficiency virus 1, PBMC.
By EC50 is commonly meant the concentration needed to bring the measured effect to its halfway point. A lower EC50 goes with greater potency. In turn, `CCCC(=O)OC[C@@H]1C=C[C@H](n2cc(F)c(N)nc2=O)O1` showed an EC50 of 0.15 µM.

For `CCCNc1nc(=O)n([C@H]2C=C[C@@H](CO)O2)cc1F`, the concentration giving a half-maximal response (EC50) was > 100 µM.

In the case of `Nc1nc(=O)n([C@H]2C=C[C@@H](CO)O2)cc1F` [DEXELVUCITABINE], the concentration for a half-maximal effect (EC50) was found to be 0.046 µM.

`Nc1nc(=O)n([C@@H]2C=C[C@@H](CO)O2)cc1F` gave an EC50 of 20 µM.

The compound `O=c1[nH]c(=O)n([C@@H]2C=C[C@H](CO)O2)cc1F` displayed an EC50 of 0.26 µM.
